In the library only some 3.3% were active in any assay of this set; here they are far more common.
Jurkat tox 60K – cytotoxic compounds reducing Jurkat cell viability. Jurkat E6.1 viability, ATP luminescence, 48 h. inhibition, % at 4 µM. 1.2% of 56,000 active. AID 463;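 active means inhibition above the mean inhibition of all tested compounds plus 3 SD, cut at about 28% in these data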
HTR1A agonist – agonists of human 5-HT1a serotonin receptor; P08908; activation, % at 10 µM; CHO 5-HT1a Ga15 NFAT-bla reporter, FRET ratio; 0% basal, 100% maximal reference agonist; AID 567; 0.56% of 65,000 active;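 active means activation above the screen-wide mean activation plus 3 SD, cut at about 19% in these data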
HTR1E agonist – 5-HT1E (human) receptor agonism | P28566 | CHO 5-HT1E Ga15 NFAT-bla reporter, FRET; 0% DMSO wells, 100% control agonist wells | activation, % at 6 µM | 0.69% of 65,000 active | AID 574;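 active means activation above a set limit, the screen-wide mean activation plus 3 SD, cut at about 8.5% in these data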
Target sequence (P28566 whole entry, looked up): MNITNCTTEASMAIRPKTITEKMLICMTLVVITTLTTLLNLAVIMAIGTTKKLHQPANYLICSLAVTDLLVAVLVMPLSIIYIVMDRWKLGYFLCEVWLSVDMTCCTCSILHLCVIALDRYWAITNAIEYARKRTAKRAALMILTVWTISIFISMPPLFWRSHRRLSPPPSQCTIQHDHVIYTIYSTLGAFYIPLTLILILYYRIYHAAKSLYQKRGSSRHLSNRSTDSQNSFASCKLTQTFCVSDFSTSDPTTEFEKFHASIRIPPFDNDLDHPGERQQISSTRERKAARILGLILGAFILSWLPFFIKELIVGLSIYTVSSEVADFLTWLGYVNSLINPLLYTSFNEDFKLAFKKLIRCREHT
5HT1E antag – antagonists of human 5-HT1E serotonin receptor | CHO 5-HT1E Ga15 NFAT-bla reporter, FRET, antagonist | inhibition, % at 6 µM | 0.99% of 65,000 active | AID 571;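 active means inhibition above a set limit, the mean inhibition across every tested compound plus 3 SD, cut at about 29% in these data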;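 further: signal is the 460 over 535 nm emission ratio of beta-lactamase substrate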
5HT1a antag – blocks the human serotonin 5-HT1a receptor; P08908; CHO 5-HT1a Ga15 NFAT-bla reporter, antagonist mode; inhibition, % at 10 µM; 0.68% of 62,000 active;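 active means inhibition above the mean of all tested compounds plus 3 SD, cut at about 43% in these data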;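 further: receptor stimulated by 5-CT agonist at 100 nM near EC80; beta-lactamase reporter measured by ratiometric fluorescence of a cleavable substrate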
HEK293 NFkB inh – lowers PMA/ionomycin-induced NF-kB signal in HEK293 cells; inhibition, % at 3 µM; 0.21% of 62,000 active; HEK-293 NF-kB luciferase reporter, luminescence; AID 465;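 active means inhibition above the mean of all tested compounds plus 3 SD, cut at about 40% in these data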
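Material: HEK-293 cells with stable firefly luciferase reporter driven by four HIV NF-kB elements / Also added: PMA plus ionomycin mix as NF-kB-activating stimulus / Compound dosing: 3 µM once, 0.30% DMSO / Times: 1 h pretreatment, 16 h stimulation, 37 °C / Signal: luminescence / Evaluation: per-plate % inhibition versus controls / Benchmarks: DMSO and 10 µM reference inhibitor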
Of the large screens only hits and unclear results are named; the others gave an inactive call.

Cc1cccc(OCc2nnc(SCc3cc(=O)n4cc(Br)ccc4n3)o2)c1	none
C=CCn1c(-c2cccs2)nc2ccccc21	none
CCOc1ccc(Cl)cc1S(=O)(=O)n1cnc2ccccc21	Jurkat tox 60K 51
Cc1sc2nc(CN(Cc3cccs3)C(=O)NC3CCCCC3)[nH]c(=O)c2c1C	none
CCn1nnc(-c2ccccc2NC(=O)c2cc(OC)c(OC)c(OC)c2)n1	5HT1E antag 31
CCc1nnc2c3cnn(-c4ccc(C)c(C)c4)c3ncn12	none (no result: Jurkat tox 60K)
O=C(CSc1nnnn1-c1ccccc1)Nc1nsc(-c2ccc(Cl)cc2)n1	5HT1a antag 50
CC1(c2ccc(Cl)cc2Cl)OCC(Cn2ccnc2)O1 (configuration not stated)	none
CC1CCCC(NC(=O)c2ccc3c(=O)n(CC4CCCO4)c(=O)[nH]c3c2)C1C (configuration not stated)	HTR1A agonist 54
CN(C)CCNC(=O)C12CC3(C)CC(C)(CC(C)(C3)C1)C2	none (no result: Jurkat tox 60K, 5HT1a antag, HEK293 NFkB inh)
Cc1ccc2c(CC(=O)NCc3ccco3)coc2c1C	Jurkat tox 60K 69
CCOC(=O)C1=C(C)NC(=O)NC1c1ccc2c(c1)OCO2 (configuration not stated)	none (no result: Jurkat tox 60K, 5HT1a antag, HEK293 NFkB inh)
COc1cc2c(cc1NC(=O)CN1C(=O)NC3(CCc4ccccc43)C1=O)oc1ccccc12 (configuration not stated)	5HT1a antag 45
CC1=C(C(=O)OCCOc2ccccc2)C(c2ccc(C)o2)C2=C(CC(C)(C)CC2=O)N1 (configuration not stated)	none
Cn1c(=O)c2c(nc(SCC(=O)NC3CCCCC3)n2C)n(C)c1=O	none
O=c1c2cc3c(cc2[nH]c(=S)n1Cc1ccco1)OCO3	none (no result: Jurkat tox 60K)
CC1=C(C(=O)OC2CCCCC2)C(c2ccc(C)o2)C2=C(CCCC2=O)N1 (configuration not stated)	5HT1E antag 30
COC(=O)c1nnn(-c2nonc2N)c1CSc1ccc(Cl)cc1	5HT1E antag 30
Cc1nn(Cc2ccccc2Cl)c(C)c1C(=O)Nc1nnc(C2CC2)s1	Jurkat tox 60K 47, HEK293 NFkB inh 52
CCOC(=O)c1ccc(NC(=O)Cn2cccc2)cc1	HTR1E agonist 26
O=C(Nc1ccccc1C(F)(F)F)N1CCCCCC1	none
Cc1cnc(C(=O)Nc2ccccc2-n2cccc2)cn1	none
COc1ccc(NC(=O)c2cnc(C)cn2)c2ncccc12	Jurkat tox 60K 62
Cc1cc(/C=N/n2cnnc2)c(C)n1-c1ccc(OCc2ccccc2F)cc1	5HT1E antag 29
COc1ccc2c(c1)c1nnc(SCC(=O)N3C(C)CCCC3C)nc1n2C (configuration not stated)	none
COc1cc2c(cc1NC(=O)CCCN1C(=O)CCC1=O)oc1ccccc12	none
Clc1ccc(-c2nnc3sc(-c4ccc(Br)o4)nn23)c(Cl)c1	none
CC1=C(C(=O)OCc2ccccc2)C(c2ccc(C)o2)C2=C(CCCC2=O)N1 (configuration not stated)	none
COc1cc(NC(=O)c2ccc3c(c2)OCO3)ccc1NC(=O)C(C)C	Jurkat tox 60K 98
CC(=O)c1cccc(NC(=O)COc2ccc(S(=O)(=O)N3CCCCC3)cc2)c1	none
CCOC(=O)c1ccc(NC(=O)COC)cc1	none
CCCCn1c(=N)n(CC(O)COc2cccc(C)c2)c2ccccc21 (configuration not stated)	5HT1a antag 43
CCCCC(=O)Nc1ccc(NC(=O)c2ccc3c(c2)OCO3)cc1OC	none
Oc1ccc(CN2CCCc3ccccc32)c2cccnc12	none
CNc1nc(C)c(C#N)c(-c2ccccc2)c1C(C)=O	HTR1E agonist 18
Cc1ccc(C)c(N2CCN(C(=O)COc3cc(=O)n(C)c4ccccc34)CC2)c1	none
Cn1c(=O)c2cc(NC(=O)c3ccccc3Cl)c(=O)oc2n(C)c1=O	none (no result: Jurkat tox 60K)
CCN(c1ccccc1)S(=O)(=O)c1ccc(Oc2ccc(-n3ccnc3)cc2)nc1	HEK293 NFkB inh 98
Cc1[nH]nc2c1C(C1CC=CCC1)C(C#N)=C(N)O2 (configuration not stated)	none
C=CCSc1nc2ccccc2n1Cc1nnc(-c2cccs2)o1	HTR1E agonist 18
CC1(C)CC(=O)C2=C(C1)NC(SCC(=O)Nc1ccccc1)=C(C#N)C2c1ccco1 (configuration not stated)	5HT1E antag 33
CCSCCOC(=O)C1=C(C)NC(=O)NC1c1ccc2c(c1)OCO2 (configuration not stated)	HTR1A agonist 200
CC1Cc2cc(-c3csc(NC(=O)Cc4cccs4)n3)ccc2N1S(C)(=O)=O (configuration not stated)	Jurkat tox 60K 74
COc1ccc(-c2cc(C(F)(F)F)nc(N3CCN(C)CC3)n2)cc1	HTR1E agonist 18 (no result: Jurkat tox 60K)
Cc1c(Br)cc(C(=O)NCc2ccco2)c(C)c1C	none
COC(=O)c1sc(N)c(C(=O)OC)c1COC(=O)c1c(C)noc1C	Jurkat tox 60K 94
Cc1ccc(C)c(C(C)NC(=O)C2C3CCC(O3)C2C(=O)O)c1 (configuration not stated)	none
Cc1ccc2nc(NC(=O)Cn3cc4c(n3)CCCCC4)sc2c1	none
O=C(NC1c2ccccc2-c2ccccc21)N1CCCCC1	HEK293 NFkB inh 43
COc1ccc(-c2cc(C(F)(F)F)nc(N3CCCCC3)n2)cc1OC	none (no result: Jurkat tox 60K)
CCOC(=O)c1c(NC(=O)CSc2nnnn2C)sc(C)c1-c1ccc(C)cc1	none
CCOc1cc(S(=O)(=O)NCc2ccccn2)c(C)cc1C	HTR1A agonist 53
COc1ccc(C(=O)NCC23C=CC(O2)C2C(=O)N(Cc4ccccc4)C(=O)C23)cc1 (configuration not stated)	none
O=C1C2C3C=CC(CO)(O3)C2C(=O)N1c1ccccc1-c1ccccc1 (configuration not stated)	Jurkat tox 60K 61, 5HT1E antag 103, 5HT1a antag 104
CCCCCn1c(=N)n(CC(O)COc2ccccc2OC)c2ccccc21 (configuration not stated)	5HT1a antag 64
Cc1ccccc1S(=O)(=O)Cc1ccc(C(=O)NCc2cccnc2)o1	none
O=C(Cc1cccs1)NCCn1ccc2ccccc21	none
CCOC(=O)c1cnc(SCc2nc(N)nc(Nc3ccc(C)cc3)n2)nc1N	none
COC(=O)c1ccccc1NC1c2ccccc2C(=O)N1c1cccnc1 (configuration not stated)	HTR1A agonist 56
CCCNS(=O)(=O)c1ccc(OCC(=O)NCc2ccc3c(c2)OCO3)cc1	none
CCCn1nc(NC(=O)c2cccs2)c2cc3cc(OC)ccc3nc21	none
Cc1ccc(OCC(O)Cn2c(=N)n(CCN3CCCCC3)c3ccccc32)cc1 (configuration not stated)	5HT1a antag 43
O=C(CSc1nccc2ccccc12)N1CCN(c2ccccn2)CC1	none
COc1ccc(-c2cc(C(F)(F)F)nc(N3CCCCCC3)n2)cc1	none (no result: Jurkat tox 60K)
COc1ccc(Cl)cc1NC(=O)COc1cccc(-n2cnnn2)c1	HTR1E agonist 35
O=C(NC1CC2CCC1C2)C1COc2ccccc2O1 (configuration not stated)	none
